Screening results deposited in PubChem BioAssay by several laboratories.
Cardio protect: myocardial damage modulation in H9c2 cells; 0.63% of 360,000 active; protection from H2O2 cell death, % at 20 µM; H9c2 cardiomyocytes, H2O2 injury protection, ATPLite, 2 h;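 active means compounds giving at least 50% protection of heart cells from peroxide-induced death in the single-dose screen, raw or plate-pattern-corrected value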;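 further: 0% = DMSO wells with peroxide and 100% = DMSO wells without peroxide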
NR3A LBD binder: NR3A (human) ligand-binding domain modulation; NR3A LBD differential scanning fluorimetry, Tm shift; 0% = protein alone, 100% = glycine-bound protein; 2.5% of 340,000 active; Tm shift relative to glycine control, % at 25 µM;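 active means melting temperature shift of at least 10% of the positive control shift, at one fixed dose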
SENP1 inh: inhibitors of human SENP1 SUMO protease catalytic domain; inhibition, % at 10 µM; recombinant SENP1 catalytic domain, CyPet-SUMO1-YPet FRET cleavage; 0.21% of 360,000 active;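 active means inhibition at least 30% at 10 µM, raw YFP signal under a set limit, fluorescence ratio 0.5 to 1.5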;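 further: 0% = enzyme with DMSO and 100% = no enzyme wells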
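Test system: human SENP1 catalytic domain; medium: Tris pH 8 buffer plus EDTA, NaCl, BME, BSA, NP40, catalase; incubation: 50 min reaction at room temperature; technique: FRET, CFP and YFP emission; controls: no-enzyme low control and enzyme-plus-DMSO high control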
hiPSC survival: increases survival of single human iPS cells | survival enhancement, % at 20 µM | AID 602274 | 0.044% of 360,000 active | hiPSC single-cell survival, ATPlite luminescence; 100% = ROCK inhibitor wells, 0% = DMSO; in the data active means survival enhancement above about 18%;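 further: cells exposed to compounds for 16 hours before the ATP read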
Arr AP2 block: inhibitors of human beta-arrestin and AP2 interaction; FITC-arrestin peptide / GST-AP2 beads, flow cytometry; AP2 beta2 appendage carries R879A mutation; inhibition, % at 10 µM; 0.31% of 340,000 active; AID 504490;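 active means inhibition above a set limit, near 3 SD of compounds lacking own fluorescence, cut at about 54% in these data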;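 further: plate controls were DMSO wells for no effect and 5 µM unlabelled arrestin peptide for full effect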
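System: GST-AP2 R879A glutathione beads | Also added: FITC-arrestin peptide, 50 nM | Times: 12 min plus 1 h, RT | Signal: Bead flow cytometry, FITC channel | Buffer or medium: PBS with 0.05% Tween 20 and 0.1% BSA | Read-out basis: Percent drop in bead-associated FITC signal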
FAS TE block: inhibitors of human fatty acid synthase thioesterase domain; recombinant FAS-TE, OMFH fluorogenic substrate, fluorescence endpoint; inhibition, % at 15 µM; P49327; 0.67% of 360,000 active;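 active means compounds whose normalised, plate-corrected inhibition of enzyme fluorescence in the single-dose primary screen is 50% or more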;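 further: 0% = DMSO with enzyme and 100% = substrate without enzyme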
Arr AP2 CP1: human beta-arrestin and AP2 interaction inhibition, cherry pick. AID 504908. GST-AP2 beads, FITC arrestin peptide binding, flow cytometry; GST-fused beta2-adaptin appendage, R879A mutant. inhibition, % at 10 µM. shares compounds with Arr AP2 block. 2% of 1,300 active;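 active means inhibition above a set limit, roughly 3 SD of non-fluorescent compound noise, cut at about 38% in these data; inactive means inhibition at or below that limit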;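 further: loss of bead fluorescence from 50 nM FITC arrestin peptide bound to appendage; 0% = negative control wells and 100% = excess unlabelled arrestin peptide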
GST GSH counter: disrupts GST binding to glutathione beads, arrestin-AP2 artifact; shares compounds with Arr AP2 block; GST-fluorescein binding to GSH beads, fluorescence, counter-screen; inhibition, % at 10 µM; 2% of 1,300 active;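 active means inhibition above 50%, about 3 SD of the inhibition seen with non-fluorescent compounds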;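 further: fluorescein maleimide labelled GST captured on 4 micron glutathione beads; higher means more loss of bead fluorescence from quenching or blocked binding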
Active calls of the source: *; . = not tested or not shown. Sampled rows, rich in hits. Any-hit rate of the full collection: about 4%.

SMILES | Cardio protect | NR3A LBD binder | SENP1 inh | hiPSC survival | Arr AP2 block | FAS TE block | Arr AP2 CP1 | GST GSH counter
CN(CC(=O)NCCCN1CCOCC1)S(=O)(=O)c1cc(Cl)ccc1Cl | -0.5 | -4.7 | -0.4 | 0.1 | 63.7* | -4.5 | 9.3 | -2.2
CC(C)NC(=O)N(C)C[C@H]1Oc2ncc(Br)cc2C(=O)N([C@H](C)CO)C[C@@H]1C | 6.7 | . | 2.0 | -1.8 | . | -4.1 | . | .
CCCCN(C)c1c(C)nc2ccc(C(=O)NCCOc3ccc(OC)cc3)cn12 | -20.4 | . | -5.2 | 1.8 | . | 6.4 | . | .
O=C(NCC1CC1)C1Cc2c(-c3ccc4c(c3)OCO4)ccnc2O1 (centres undefined) | 9.5 | . | -1.8 | 0.8 | . | -5.4 | . | .
Cc1cc(C)nc(NS(=O)(=O)c2ccc(NC(=S)NC(=O)c3ccco3)cc2)n1 | 3.2 | -0.8 | -5.1 | 3.3 | 57.8* | -6.9 | -5.2 | -5.2
O=C(CC12CC3CC(CC(C3)C1)C2)NC(Cc1ccccc1)C(=O)O (centres undefined) | 2.8 | -1.8 | 1.6 | 1.1 | 55.0* | 0.0 | -1.2 | 8.9
COCc1cccc(-c2csc(C(NC(C)=O)c3cccc(OC)c3)n2)c1 (centres undefined) | -3.1 | . | 0.6 | -0.3 | . | 4.8 | . | .
Cc1cc(NC(=O)/C=C/c2ccccc2Cl)n(-c2nc3ccccc3[nH]2)n1 | -16.0 | 15.9* | 1.2 | -1.7 | 100.6* | 6.4 | -3.9 | -5.4
Cc1ccccc1C(=O)N1CCC(C(=O)Nc2nc3ccc(F)cc3s2)CC1 | -3.8 | -3.7 | -1.5 | -0.3 | -0.1 | 6.6 | . | .
CCOCC(=O)Nc1ccc2c(c1)N(S(=O)(=O)c1cccs1)CCC2 | 5.7 | 1.0 | -0.2 | -0.5 | 55.8* | 4.4 | -1.9 | -9.4
COc1ccc(-c2cc(C(F)F)n3ncc(C(=O)Nc4cc(C)on4)c3n2)cc1 | 3.6 | 1.3 | -28.7 | 6.3 | 103.5* | -0.5 | -5.8 | 21.5
O=C(O)/C=C\C(=O)Nc1ccc(OC(F)F)cc1 | 8.0 | -2.2 | 2.8 | -1.6 | 54.4* | -6.9 | -11.6 | -1.2
Cc1cc(C)c(OCC(=O)Nc2nc3ccccc3[nH]2)c(C)c1 | 2.2 | -0.6 | 4.5 | -2.9 | 56.2* | -4.5 | 4.9 | 3.3
CCOC(=O)C1=C(C)Nc2ccccc2N=C1N | 6.9 | -1.6 | 0.1 | 1.6 | -16.4 | -4.1 | . | .
c1ccc(OCc2nnnn2-c2ccccc2)cc1 | -3.2 | 0.9 | -1.7 | 0.6 | 2.9 | -6.4 | . | .
O=c1[nH]c2ccc(NC(=S)Nc3ccccc3Cl)cc2[nH]1 | 8.5 | 2.8 | -7.8 | 1.8 | 55.3* | -4.1 | 3.2 | -3.6
O=C(NCCc1ccccc1)C1CCC(=O)N(Cc2cccc(C(F)(F)F)c2)C1 (centres undefined) | 1.7 | -3.3 | -1.4 | 0.0 | 0.8 | 2.3 | -4.7 | 0.8
O=C(Nc1cccc(Cl)c1)N1CCCCCC1 | -5.2 | -1.0 | -4.4 | -0.2 | -7.0 | -4.4 | . | .
CCOc1ccc(NC(=O)CC2C(=O)N(c3ccc(OC)cc3)C(=O)N2CCc2ccc(OC)c(OC)c2)cc1 (centres undefined) | -3.9 | -0.4 | -1.5 | 1.7 | 55.8* | 5.4 | 0.2 | -0.7
O=C(Nc1cccnc1)Nc1cccc(F)c1 | -5.4 | 0.4 | 2.1 | -0.7 | 23.2 | -3.9 | . | .
CC1=CCC[C@@H]2[C@]3(CC/C(=C/CO)CO)CO[C@@]2(C1)[C@@H](O)C[C@H]3C | 2.4 | . | 1.2 | 2.0 | . | 0.0 | . | .
COc1ccc(NS(=O)(=O)c2cccc(C(=O)NCC3(N4CCOCC4)CCCCC3)c2)cc1 | 7.2 | -1.2 | -1.0 | 0.5 | -9.4 | 3.2 | 9.1 | -5.6
COc1ccc(NS(=O)(=O)c2cccc(C(=O)NCC3(N4CCCCC4)CCCCC3)c2)cc1 | 0.2 | 2.5 | -1.6 | 0.1 | -18.7 | -1.4 | 11.6 | 5.9
Oc1ccc(/C=N/Nc2nc(N3CCCC3)nc(N3CCCC3)n2)cc1O | 75.9* | -0.7 | -2.2 | 0.3 | 57.8* | -8.6 | -2.1 | 4.1
O=C(CSc1cccc[n+]1[O-])NC(=O)c1ccc(OC(F)F)cc1 | 11.4 | -0.6 | 0.4 | 1.8 | 54.3* | -4.8 | -9.4 | -2.1
SMILES | Cardio protect | NR3A LBD binder | SENP1 inh | hiPSC survival | Arr AP2 block | FAS TE block | Arr AP2 CP1 | GST GSH counter
O=C(NC1=NCCS1)c1ccc(Cl)c(S(=O)(=O)N2CCOCC2)c1 | 10.6 | -2.3 | 2.6 | -0.2 | 56.5* | -2.8 | -0.8 | -13.5
CC1C(c2ccccc2)=[N+]([O-])C2(CCCCC2)N1O (centres undefined) | -2.8 | -1.1 | 2.1 | -2.5 | 73.6* | -5.3 | -8.6 | -5.6
Cc1cccc(C(=O)NNC(=O)c2ccc(NC(=O)C(C)(C)C)cc2)c1 | -2.2 | -3.0 | 1.4 | 2.9 | 30.8 | -4.5 | . | .
CC(C)N(C)c1ncnc2c1ncn2[C@H]1CN(CCN2CCOCC2)C[C@@H](CO)O1 | 1.4 | . | 0.5 | 0.2 | . | -11.5 | . | .
CCN(CC)Cc1c(O)ccc2c(=O)c(Oc3ccccc3OC)coc12 | -6.8 | -1.6 | -5.4 | -0.7 | 56.2* | -1.5 | 6.9 | -5.9
O=C(Nc1ccn(CCCN2CCN(Cc3ccc(F)cc3)CC2)c(=O)n1)OCc1ccccc1 | -4.2 | . | -0.3 | -0.7 | . | -5.0 | . | .
CC(C)C[C@H]1CN(CCCC[C@H]2CNC(=O)C(=O)N2CCc2ccc(O)cc2)C(=O)C(=O)N1Cc1ccccc1 | . | . | 0.6 | 1.0 | . | -6.7 | . | .
CCOC(=O)C1=C(COC(=O)CCc2ccccc2)NC(=O)NC1C (centres undefined) | -1.5 | 1.9 | 0.5 | -0.4 | 3.0 | -7.7 | -6.7 | -2.4
CCOC(=O)n1c(O)c(N=NC(N)=S)c2cc(C)ccc21 | 3.8 | 0.1 | 1.7 | -0.3 | 54.2* | -4.9 | -9.9 | 1.9
CCN1/C(=C/c2ccc3cc(C)ccc3[n+]2C)Sc2ccc3sccc3c21 | -16.1 | -3.4 | 44.1* | -5.3 | 78.0* | -10.6 | 68.2* | 42.8
CCOC1=C2CN(S(=O)(=O)c3ccc(C)cc3)[C@H](c3ccccc3)C[C@@H]2N(S(C)(=O)=O)[C@H](c2ccccc2)C1 | -1.9 | . | -16.7 | -1.1 | . | 48.1 | . | .
CNc1ccc(C(=O)OCC(=O)NCc2ccc3c(c2)OCO3)cc1[N+](=O)[O-] | 8.5 | 1.2 | 17.4 | -0.1 | 95.6* | -2.8 | -3.1 | 1.0
COc1ccc(Cl)cc1NC(=O)COC(=O)C1CCCCC1 | 4.9 | 1.1 | -1.8 | 0.7 | 56.7* | 31.7 | 6.3 | -7.3
CCOc1ccc2nc(N3CCOCC3)nc(C)c2c1 | -12.5 | -1.3 | -20.7 | -3.1 | -2.1 | 1.3 | . | .
C=CCN1C(=O)c2ccc(C(=O)N3CCN(S(=O)(=O)c4cccc(F)c4)CC3)cc2C1=O | 3.1 | -0.4 | 1.0 | 0.8 | 65.8* | -0.2 | 4.5 | -9.9
C[C@@H]1CN([C@H](C)CO)C(=O)CCCn2nncc2CO[C@H]1CN(C)Cc1ccc(O)cc1 | 6.6 | . | 2.4 | -1.5 | . | -5.6 | . | .
